Measurements published in ChEMBL document CHEMBL1147718, “Design, synthesis, antibacterial, and QSAR studies of myristic acid derivatives” (2006).
≈ marks a conversion by molar mass, not a printed value.

What was measured:
Assay type in all cases: functional
Settings in all cases: read-out: -Log MIC (converted)
[1] = system: Escherichia coli; experiment: Antibacterial activity against Escherichia coli
Summary of the method: (§1)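 Serial dilution MIC in double strength nutrient broth-IP against S. aureus, M. luteus and E. coli. Derivatives dissolved in DMSO as […] stock. Activity reported as −log MIC.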

[2] = system: Staphylococcus aureus; experiment: Antibacterial activity against Staphylococcus aureus; summary of the method: as §1
[3] = system: Micrococcus luteus; experiment: Antibacterial activity against Micrococcus luteus; summary of the method: as §1

Compound | MIC [1] [µM] | MIC [2] [µM] | MIC [3] [µM]
CCCCCCCCCCCCCC(=O)OCCC(C)C [ISOPENTYL TETRADECANOATE] | 3020 (≈ 901 µg/mL) | 1660 (≈ 495 µg/mL) | 2000 (≈ 596 µg/mL)
CCCCCCCCCCCCCC(=O)Nc1ccccc1[N+](=O)[O-] | 3470 (≈ 1210 µg/mL) | 1380 (≈ 481 µg/mL) | 1740 (≈ 606 µg/mL)
CCCCCCCCCCCCCC(=O)OCCC [PROPYL TETRADECANOATE] | 4570 (≈ 1240 µg/mL) | 2340 (≈ 634 µg/mL) | 2340 (≈ 634 µg/mL)
CCCCCCCCCCCCCC(=O)Nc1ccccc1 | 3160 (≈ 960 µg/mL) | 1950 (≈ 592 µg/mL) | 1950 (≈ 592 µg/mL)
CCCCCCCCCCCCCC(=O)NN [TETRADECANEHYDRAZIDE] | 4170 (≈ 1010 µg/mL) | 4170 (≈ 1010 µg/mL) | 5130 (≈ 1240 µg/mL)
CCCCCCCCCCCCCC(=O)OCCCC [BUTYL TETRADECANOATE] | 3550 (≈ 1010 µg/mL) | 2630 (≈ 748 µg/mL) | 4370 (≈ 1240 µg/mL)
CCCCCCCCCCCCCC(=O)O [MYRISTIC ACID] | 5500 (≈ 1260 µg/mL) | 3310 (≈ 756 µg/mL) | 3310 (≈ 756 µg/mL)
CCCCCCCCCCCCCC(=O)OCCCCC [PENTYL TETRADECANOATE] | 3020 (≈ 901 µg/mL) | 2000 (≈ 596 µg/mL) | 2000 (≈ 596 µg/mL)
CCCCCCCCCCCCCC(N)=O [TETRADECANAMIDE] | 3090 (≈ 703 µg/mL) | 2570 (≈ 584 µg/mL) | 5130 (≈ 1170 µg/mL)
CCCCCCCCCCCCCC(=O)OC [METHYL TETRADECANOATE] | 4170 (≈ 1010 µg/mL) | 4170 (≈ 1010 µg/mL) | 5130 (≈ 1240 µg/mL)
CCCCCCCCCCCCCC(=O)NCCC | 3720 (≈ 1000 µg/mL) | 2570 (≈ 693 µg/mL) | 2570 (≈ 693 µg/mL)
CCCCCCCCCCCCCC(=O)OC(C)C [ISOPROPYL MYRISTATE] | 3720 (≈ 1000 µg/mL) | 2240 (≈ 605 µg/mL) | 2240 (≈ 605 µg/mL)
CCCCCCCCCCCCCC(=O)NCCCC | 3550 (≈ 1010 µg/mL) | 2140 (≈ 606 µg/mL) | 2450 (≈ 696 µg/mL)
CCCCCCCCCCCCCC(=O)OCC(C)C [ISOBUTYL TETRADECANOATE] | 3160 (≈ 900 µg/mL) | 1740 (≈ 494 µg/mL) | 1740 (≈ 494 µg/mL)

Now those with a lower MIC [1], led by results:

MIC [1] [µM] | MIC [2] [µM] | MIC [3] [µM] | Compound
2750 (≈ 960 µg/mL) | 1380 (≈ 481 µg/mL) | 1740 (≈ 606 µg/mL) | CCCCCCCCCCCCCC(=O)Nc1ccc([N+](=O)[O-])cc1
2750 (≈ 960 µg/mL) | 2750 (≈ 960 µg/mL) | 3470 (≈ 1210 µg/mL) | CCCCCCCCCCCCCC(=O)Nc1cccc([N+](=O)[O-])c1
2690 (≈ 910 µg/mL) | 1480 (≈ 500 µg/mL) | 1480 (≈ 500 µg/mL) | CCCCCCCCCCCCCC(=O)Nc1ccc(Cl)cc1
2690 (≈ 910 µg/mL) | 1480 (≈ 500 µg/mL) | 1170 (≈ 397 µg/mL) | CCCCCCCCCCCCCC(=O)Nc1cccc(Cl)c1
2690 (≈ 910 µg/mL) | 1480 (≈ 500 µg/mL) | 1780 (≈ 601 µg/mL) | CCCCCCCCCCCCCC(=O)Nc1ccccc1Cl
2570 (≈ 803 µg/mL) | 1580 (≈ 495 µg/mL) | 1290 (≈ 403 µg/mL) | CCCCCCCCCCCCCC(=O)OCCCCCC [HEXYL TETRADECANOATE]
2510 (≈ 800 µg/mL) | 1580 (≈ 505 µg/mL) | 1860 (≈ 593 µg/mL) | CCCCCCCCCCCCCC(=O)OCc1ccccc1 [BENZYL TETRADECANOATE]
2450 (≈ 629 µg/mL) | 3890 (≈ 998 µg/mL) | 2450 (≈ 629 µg/mL) | CCCCCCCCCCCCCC(=O)OCC [ETHYL TETRADECANOATE]
2450 (≈ 802 µg/mL) | 1230 (≈ 402 µg/mL) | 1510 (≈ 494 µg/mL) | CCCCCCCCCCCCCC(=O)OCCCCCCC [HEPTYL TETRADECANOATE]
2400 (≈ 800 µg/mL) | 1510 (≈ 505 µg/mL) | 1780 (≈ 593 µg/mL) | CCCCCCCCCCCCCC(=O)Nc1ccccc1OC
2400 (≈ 800 µg/mL) | 1510 (≈ 505 µg/mL) | 1780 (≈ 593 µg/mL) | CCCCCCCCCCCCCC(=O)Nc1ccc(OC)cc1
2340 (≈ 798 µg/mL) | 1170 (≈ 400 µg/mL) | 1170 (≈ 400 µg/mL) | CCCCCCCCCCCCCC(=O)OCCCCCCCC [OCTYL TETRADECANOATE]
2240 (≈ 635 µg/mL) | 2630 (≈ 746 µg/mL) | 2140 (≈ 606 µg/mL) | CCCCCCCCCCCCCC(=O)N(CC)CC
468 (≈ 155 µg/mL) | 468 (≈ 155 µg/mL) | 468 (≈ 155 µg/mL) | O=C(O)c1cn(C2CC2)c2cc(N3CCNCC3)c(F)cc2c1=O [CIPROFLOXACIN]
